ABCB6 inh 2: ABCB6 transporter inhibitors, primary screen, K562-ABCB6 cells, flow cytometry, MLPCN library; ATP-binding cassette sub-family B member 6 (Homo sapiens), Q9NP58; K562-ABCB6 porphyrin accumulation, 1 h; hits give low values; fluorescence ratio to DMSO, % at 10 µM; 360,000 compounds, 0.19% hits;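 active = fluorescence ratio to DMSO below 75%, the collection mean minus 3 SD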;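 also: signal is porphyrin accumulated inside mitochondria; 100% equals median channel fluorescence of DMSO control wells; lower ratio means ABCB6 inhibition with less porphyrin fluorescence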
FLuc inh counter: firefly luciferase enzyme inhibitors, primary screen, artefact control for luciferase-based inhibitor screens, biochemical, luminescence, ATPLite. 10 min. 200,000 compounds, 1.5% hits. AID 1006, 2008. inhibition, % at 10 µM;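 active = inhibition above about 50% when tested at 10 µM, limit read from the data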
ABCG2 inh: ABCG2 efflux pump inhibitors, primary screen, multiplex with ABCB1, IgMXP3 cells, flow cytometry | inhibition, % at 6.6 µM | 190,000 compounds, 0.1% hits | Broad substrate specificity ATP-binding cassette transporter ABCG2 (Homo sapiens), Q9UNQ0 | JC-1 efflux;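 active = inhibition above 80%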;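 also: 0% = DMSO and 100% = nicardipine control wells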
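Measure – % inhibition of efflux relative to nicardipine and DMSO · Test system – ABCG2 IgMXP3 and barcoded ABCB1 CCRF-Adr cell mix · Control set – nicardipine as high control, DMSO as low control · Compound – one concentration, 6.6 µM final · Signal – flow cytometry of retained JC-1 fluorescence · Timing – 10 min exposure at 25 °C with rotation, no wash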
ABCB1 block: ABCB1 efflux pump inhibitors, primary screen, cell-based, multiplex, flow cytometry, ABCG2 counter-screen | ATP-dependent translocase ABCB1 (Homo sapiens), P08183 | CCRF-Adr cells, JC-1 efflux | inhibition, % at 6.6 µM | 190,000 compounds, 0.067% hits | AID 1326, 2008; in the data active = inhibition above about 40%;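 also: 0% = vehicle and 100% = reference inhibitor; higher value means more JC-1 retained so stronger ABCB1 efflux block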
FLuc stim CS: FLuc activators, initial screening, artefact control for FLuc-dependent activation tests, biochemical, ATPlite luminescence | AID 1027, 2008 | 200,000 tested, under 10 active | ATPlite luciferase biochemical, 10 min; 0 = ATP-free wells, 1 = DMSO control | activation factor at 10 µM;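 active = luciferase activation factor, scaled between plate controls, of at least 2 with compound at 10 µM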
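Material: Luciferase/luciferin reagent mix | Doses: Test compounds dosed from 2 mM stocks in 100% DMSO | Timing: 10 min incubation after luciferase reagent addition, room temperature | Measured by: Luminescence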
Diaphorase act: compounds boosting diaphorase resazurin reduction – biochemical, uHTS, resorufin fluorescence, counter-screen for diaphorase-coupled primary assays, primary screen | Diaphorase/resazurin coupled assay, 16 min; hits give high values; 1 = vehicle wells, 0 = NADH-free wells | activation factor at 20 µM | 190,000 compounds, 0.005% hits;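 active = diaphorase activity raised at least twofold by the compound at 20 µM; inactive = activation factor below 2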
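Material: bacterial diaphorase enzyme (C. kluyveri); amount: enzyme 0.07 U/mL final; reagent: NADH substrate 0.114 mM plus resazurin dye 0.1 mM, final; doses: single compound dose of 20 µM, 1% DMSO final; timing: 16 min enzyme reaction, ambient temperature; measured by: fluorescence of resorufin, 544 nm excitation, 590 nm emission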
* marks the source's active call; other numbers are inactive results; / = not tested or not shown. The sample as a whole holds a higher share of hits than the screen did.

SMILES	ABCB6 inh 2	FLuc inh counter	ABCG2 inh	ABCB1 block	FLuc stim CS	Diaphorase act
Cc1cc(C(=O)COC(=O)c2ccccc2O)c(C)n1CC1CCCO1 (centres undefined)	98.0	/	/	/	/	/
CCOC(=O)/C(=C\c1ccccc1)C(=O)CCN1CCOCC1	96.0	/	/	/	/	/
C=CCOc1ccc(/C=N/Nc2ccccn2)cc1OC	105.0	48.9	4.0	0.8	0.5	1.1
O=C(Nc1nc2ccccc2s1)c1cnccn1	98.0	59.3*	0.2	0.2	0.4	0.9
CCOc1ccc(-c2ccc(SCC)nn2)cc1	96.0	85.6*	4.8	-0.2	0.1	0.9
Cc1ccc(Nc2nnc(SCC(=O)N(C)C3CCS(=O)(=O)C3)s2)cc1 (centres undefined)	81.0	76.5*	0.0	-0.2	0.2	0.8
Cc1csc(NC(=O)c2ccc(Cl)nc2)n1	102.0	/	/	/	/	/
COc1ccc(-c2nc3ccccc3o2)cc1OC	96.0	/	/	/	/	/
COCCOCCn1c(/C=C/c2ccccc2)nc2ccccc21	102.0	83.5*	13.7	1.3	0.2	0.9
COc1ccccc1-n1cc(C(=O)NCC(=O)N2CCN(c3ccccc3)CC2)c2ccccc2c1=O	98.0	69.9*	1.7	1.5	0.3	0.9
Nc1c(-c2ccccc2)cnc2cc(-c3ccccc3)nn12	101.0	85.5*	2.6	0.1	0.1	0.9
CC(=O)N(C(C)=O)c1ncn(C)c1S(=O)(=O)Nc1ccccc1	99.0	/	/	/	/	/
O=C(NCCS(=O)(=O)N1CCN(c2cccc(Cl)c2)CC1)c1cc(=O)c2ccccc2o1	102.0	/	/	/	/	/
Cc1ccc(/C=N/OC(=O)c2nn(C)cc2Cl)cc1	96.0	76.0*	13.1	0.4	0.2	0.9
Cc1cc(C)c2c(N)c(C(=O)Nc3ncc(C)s3)sc2n1	93.0	97.5*	0.0	-0.1	0	0.8
Clc1ccc(-c2nc3ccncc3[nH]2)cc1	105.0	73.1*	1.0	-0.8	0.3	0.9
Cc1cc(O)c(/C=N/Nc2ccc(Cl)cc2)c(=O)o1	118.0	89.2*	2.6	-0.5	0.1	0.9
CN(C(=O)COC(=O)c1c[nH]c2ccccc12)c1ccccc1	101.0	/	/	/	/	/
CCCNC(=O)C1(C)CCCN(Cc2ccc3ccccc3c2)C1 (centres undefined)	97.0	/	/	/	/	/
O=c1ccc(S(=O)(=O)N2CCCC2)cn1Cc1ccc(F)cc1	94.0	/	/	/	/	/
Cc1nc(-c2coc3cc(OCC(=O)O)ccc3c2=O)cs1	97.0	77.6*	5.4	0.0	0.2	1.1
COc1cc(N/N=C/c2ccccc2O)ncn1	100.0	21.6	3.8	0.0	0.8	0.6
Cc1nc(NC(=S)NC(=O)c2cccs2)ccc1Br	98.0	58.4*	-1.9	-0.5	0.4	0.9
Cc1ccc(/C=C/C(=O)N2CCCC(C(N)=O)C2)o1 (centres undefined)	101.0	/	/	/	/	/
CS(=O)(=O)c1cnc2c(S(=O)(=O)c3ccccc3)cnn2c1N	97.0	-3.8	1.1	-0.1	1	0.8
SMILES	ABCB6 inh 2	FLuc inh counter	ABCG2 inh	ABCB1 block	FLuc stim CS	Diaphorase act
Clc1ccc(-c2cn3nc4c(nc3n2)CCCC4)cc1	105.0	59.0*	42.4	1.0	0.4	0.8
Nc1ccc(-c2cnc(-c3ccc(N)cc3)nc2)cc1	93.0	74.5*	-2.8	-0.5	0.3	1.1
Fc1cccc(CSc2nc3ccncc3[nH]2)c1	96.0	78.5*	9.5	0.9	0.2	0.9
O=C1N/C(=C\c2ccc(O)cc2)C(=O)c2ccccc21	91.0	93.1*	-3.1	-6.5	0.1	0.9
Cc1cc(OC(=O)c2ccccc2C)c([N+](=O)[O-])c(=O)[nH]1	88.0	/	/	/	/	/
CC/C(=N\NC(=O)c1csc(C)c1C)c1cccs1	104.0	80.6*	0.1	0.0	0.2	1
O=C(O)c1ccccc1-c1cn2cc(Cl)ccc2n1	105.0	61.5*	6.7	0.3	0.4	0.9
CCOc1ccc(OCC(=O)Nc2nccs2)cc1	96.0	83.2*	2.2	0.6	0.2	1.1
Cc1ccc(C(=O)Nc2nc3ccccc3s2)s1	105.0	59.9*	-0.6	0.0	0.4	1.1
CCn1c(-c2cc(-c3ccc(C)c(C)c3)nc3ccccc23)n[nH]c1=S	/	53.0*	-5.0	-1.5	0.5	0.6
O=C(N=Nc1c(O)[nH]c2ccccc12)c1ccco1	102.0	75.4*	2.8	-0.1	0.2	1
CCOC(=O)c1sc2nc(-c3cccnc3)ccc2c1N	94.0	77.0*	-0.4	-0.6	0.2	0.9
COc1cc(S(=O)(=O)N2CCN(c3ccccc3F)CC2)ccc1Cl	97.0	74.0*	2.3	0.8	0.3	0.7
CC1(c2ccc(OC(F)F)cc2)NC(=O)N(CC(=O)N2c3ccccc3NC(=O)C2(C)C)C1=O (centres undefined)	96.0	/	/	/	/	/
Cc1ccc(/C=N/c2sc3c(c2C#N)CCC3)o1	101.0	74.1*	3.4	0.2	0.3	1
Cc1csc(SCC(=O)c2cc(C)n(Cc3cccs3)c2C)n1	97.0	88.8*	5.2	1.2	0.1	0.9
CC(C)C(=O)Nc1cccc(C(=O)Nc2ccc(S(=O)(=O)N3CCOCC3)cc2)c1	97.0	/	/	/	/	/
CC(C)OC(=O)CSc1nc(N2CCOCC2)c2c(c1C#N)CC(C)(C)OC2	97.0	/	/	/	/	/
CC(C)(C)OC(=O)C[C@@H]1C/C=C\C[C@H](CC(=O)N[C@H](CO)Cc2ccccc2)C(=O)N[C@@H](Cc2c[nH]c3ccccc23)COC1=O	104.0	/	/	/	/	/
COc1cccc(-c2cn3nc4c(nc3n2)CCCC4)c1	101.0	68.5*	34.3	1.7	0.3	0.6
CCN(Cc1ccccc1)S(=O)(=O)c1cc(C(=O)NC2CCCCCC2)ccc1OC	102.0	-5.2	2.3	1.1	1.1	0.9
CCOc1ccccc1CNS(=O)(=O)c1cnc[nH]1	100.0	/	/	/	/	/
Cc1nc(N/N=C/c2ccccn2)sc1C	/	93.7*	1.9	0.5	0.1	0.9
CCC(=O)c1ccc(/C=C/c2nc3ccccc3n2C)o1	89.0	78.9*	8.9	0.9	0.2	0.9
O=C(OCn1ncc(Br)c(Br)c1=O)c1ccccc1Cl	46.0*	-0.8	3.5	1.2	1	0.9

Source: PubChem BioAssay (several laboratories)
